ChEMBL document CHEMBL1833876 (J Med Chem, 2011)
Active and inactive are the calls of the source. The calls are words filed in the database; no cut-off is given here.

Assays:
[1] = Antiproliferative activity against chinese hamster R2(VC) cells assessed as reduction of viable cells after 96 hrs; details: Cricetulus griseus
R2 [2] = test: Decrease in intracellular ATP concentration in chinese hamster R2 cells expressing human PCFT at 1 uM after 24 hrs by HPLC relative to control at pH 6.8; format: functional, Cricetulus griseus; set-up: scale not given: the % may be the effect or the level left
How it was run: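 R2/hPCFT4 CHO cells seeded in folate-free RPMI 1640 with 10% dialysed FBS and 25 nM leucovorin (pH 7.2). After 24 h, switched to the same medium buffered to pH 6.8 with 25 mM PIPES/25 mM HEPES. Drug at 1 µM, or vehicle (0.5% DMSO or H2O), for 24 h. Nucleotides extracted; ATP quantified by HPLC against vehicle control.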

R2 [3] = test: Inhibition of GARFTase in chinese hamster R2 cells expressing human PCFT assessed as incorporation of [14C]glycine into [14C]formyl GAR in the presence of 4 uM azaserine; format: cell-based; details: Cricetulus griseus
[4] = Antiproliferative activity against chinese hamster RT16 cells expressing human FRalpha assessed as reduction of viable cells after 96 hrs in the presence of 200 nM folic acid; format: functional, cell-based; details: Cricetulus griseus, RT16, 96 h
How it was run: (§1)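 Same 96 h CellTiter-blue proliferation set-up in folate-free RPMI/10% dFBS with 2 nM leucovorin. Run in parallel incubations that included 200 nM folic acid alongside the antifolate, to establish FR-dependent uptake.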

R2 [5] = test: Antiproliferative activity against chinese hamster R2 cells expressing human PCFT assessed as reduction of viable cells after 96 hrs; format: functional, cell-based; details: Cricetulus griseus, R2, 96 h
[6] = target: T1, Reduced folate transporter (Homo sapiens) (UniProt P41440); test: Inhibition of human RFC-mediated [3H]MTX uptake in chinese hamster PC43-10 cells at 10 uM after 2 mins relative to control; format: cell-based
T1 sequence (whole entry): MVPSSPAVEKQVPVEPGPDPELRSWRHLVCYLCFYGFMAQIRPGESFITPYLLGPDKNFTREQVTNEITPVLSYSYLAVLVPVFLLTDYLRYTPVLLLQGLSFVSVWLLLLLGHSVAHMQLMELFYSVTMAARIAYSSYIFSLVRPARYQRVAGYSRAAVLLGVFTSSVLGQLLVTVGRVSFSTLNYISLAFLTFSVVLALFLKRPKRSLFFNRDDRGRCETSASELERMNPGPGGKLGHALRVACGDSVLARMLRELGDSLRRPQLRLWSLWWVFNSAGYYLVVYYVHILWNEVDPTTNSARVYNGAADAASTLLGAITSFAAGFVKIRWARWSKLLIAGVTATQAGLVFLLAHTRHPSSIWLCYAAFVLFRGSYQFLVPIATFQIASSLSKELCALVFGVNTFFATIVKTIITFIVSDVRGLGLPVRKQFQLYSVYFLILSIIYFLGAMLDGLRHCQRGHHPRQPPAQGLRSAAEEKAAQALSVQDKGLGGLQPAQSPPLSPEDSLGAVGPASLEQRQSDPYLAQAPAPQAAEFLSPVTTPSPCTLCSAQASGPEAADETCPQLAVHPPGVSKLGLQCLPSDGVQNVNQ
How it was run: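 PC43-10 (hRFC) cells were suspended in Hank's balanced salts. […] Results were expressed per mg protein, and percent inhibition was taken versus control uptake.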

[7] = target: Folate receptor beta (Homo sapiens) (UniProt P14207); test: Displacement of [3H]-folic acid from human FRbeta expressed in chinese hamster D4 cells after 15 mins; format: cell-based
Sequence of Folate receptor beta (Homo sapiens) (P14207 17-230 limits assumed): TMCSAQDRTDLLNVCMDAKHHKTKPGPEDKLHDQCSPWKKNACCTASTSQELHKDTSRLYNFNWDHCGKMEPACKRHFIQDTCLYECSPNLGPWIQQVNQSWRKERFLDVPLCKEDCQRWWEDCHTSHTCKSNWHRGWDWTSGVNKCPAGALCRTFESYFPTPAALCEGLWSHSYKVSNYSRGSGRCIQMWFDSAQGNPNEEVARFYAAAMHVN

[8] = Antiproliferative activity against chinese hamster PC43-10 expressing human RFC assessed as reduction of viable cells after 96 hrs; format: functional; details: Cricetulus griseus, PC43-10, 96 h
[9] = Antiproliferative activity against chinese hamster RT16 cells expressing human FRalpha assessed as reduction of viable cells after 96 hrs; format: functional, cell-based; details: Cricetulus griseus, RT16, 96 h
[10] = Antiproliferative activity against chinese hamster D4 cells expressing human FRbeta assessed as reduction of viable cells after 96 hrs; format: functional, cell-based; details: Cricetulus griseus, D4, 96 h
[11] = Antiproliferative activity against chinese hamster D4 cells expressing human FRbeta assessed as reduction of viable cells after 96 hrs in the presence of 200 nM folic acid; format: functional, cell-based; details: Cricetulus griseus, D4, 96 h
How it was run: as §1

KB [12] = test: Antiproliferative activity against human KB cells expressing human RFC, FRalpha and PCFT assessed as reduction of viable cells after 96 hrs; format: functional, cell-based
KB [13] = test: Antiproliferative activity against human KB cells expressing human RFC, FRalpha and PCFT assessed as reduction of viable cells after 96 hrs in the presence of 200 nM folic acid; format: functional, cell-based
How it was run: as §1

IGROV-1 [14] = test: Antiproliferative activity against human IGROV1 cells expressing human RFC, FRalpha and PCFT assessed as reduction of viable cells after 96 hrs; format: functional, cell-based; details: IGROV-1, 96 h
IGROV-1 [15] = test: Antiproliferative activity against human IGROV1 cells expressing human RFC, FRalpha and PCFT assessed as reduction of viable cells after 96 hrs in the presence of 200 nM folic acid; format: functional, cell-based; details: IGROV-1, 96 h
How it was run: as §1

[16] = target: Folate receptor alpha (Homo sapiens) (UniProt P15328); test: Displacement of [3H]-folic acid from human FRaplha expressed in chinese hamster RT16 cells after 15 mins; format: cell-based
Sequence of Folate receptor alpha (Homo sapiens) (P15328 25-234 limits assumed): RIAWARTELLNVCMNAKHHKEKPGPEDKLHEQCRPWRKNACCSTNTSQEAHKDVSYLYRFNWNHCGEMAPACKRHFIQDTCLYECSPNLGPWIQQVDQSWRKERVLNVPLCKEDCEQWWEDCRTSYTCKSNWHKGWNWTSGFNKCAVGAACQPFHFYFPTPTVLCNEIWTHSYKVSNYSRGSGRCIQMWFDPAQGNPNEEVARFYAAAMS

R2 [17] = test: Antiproliferative activity against chinese hamster R2 cells assessed as reduction of viable cells after 96 hrs; details: Cricetulus griseus, R2, 96 h
[18] = target: T2, Proton-coupled folate transporter (Homo sapiens) (UniProt Q96NT5); test: Inhibition of human PCFT-mediated [3H]MTX uptake ectopically expressed in chinese hamster R2 cells at 10 uM at pH 5.5 to 7.2; format: cell-based
T2 sequence (whole entry): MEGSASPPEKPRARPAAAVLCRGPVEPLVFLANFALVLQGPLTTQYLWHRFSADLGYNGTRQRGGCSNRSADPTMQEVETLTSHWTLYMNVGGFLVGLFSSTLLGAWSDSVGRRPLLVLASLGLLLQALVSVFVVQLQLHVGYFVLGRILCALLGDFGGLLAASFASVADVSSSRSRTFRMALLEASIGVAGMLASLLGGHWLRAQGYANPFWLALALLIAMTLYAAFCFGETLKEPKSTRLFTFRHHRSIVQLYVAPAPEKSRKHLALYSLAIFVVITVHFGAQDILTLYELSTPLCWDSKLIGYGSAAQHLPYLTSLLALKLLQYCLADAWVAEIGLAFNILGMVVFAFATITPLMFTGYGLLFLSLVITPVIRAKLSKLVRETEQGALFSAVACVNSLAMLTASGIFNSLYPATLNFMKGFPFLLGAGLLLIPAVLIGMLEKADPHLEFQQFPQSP

[19] = target: T2, Proton-coupled folate transporter (Homo sapiens); test: Induction of current in human PCFT expressed in xenopus oocyte at 5 uM at holding potential -90 mV by voltage clamp assay
[20] = target: T2, Proton-coupled folate transporter (Homo sapiens); test: Inhibition of human PCFT-mediated [3H]MTX uptake expressed in chinese hamster R2 cells at pH 5.5 by dixon plot analysis relative to PMX; format: cell-based; details: concentration not given here
[21] = target: T2, Proton-coupled folate transporter (Homo sapiens); test: Inhibition of human PCFT-mediated [3H]MTX uptake expressed in chinese hamster R2 cells at pH 6.8 […] relative to PMX; format: cell-based; details: concentration not given here
IGROV-1 [22] = test: Antitumor activity against human IGROV1 cells expressing human RFC, FRalpha and PCFT xenografted in SCID mouse assessed as log cell kill at 180 mg/kg, iv administered on days 3, 7, 11, 15, and 19 postimplantation; format: functional
How it was run: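 Female ICR SCID mice, 10 weeks old, on a folate-deficient diet from 24 days before implant. Bilateral subcutaneous IGROV1 tumour fragments (30–60 mg, by trocar); mice pooled, then randomised. IV dosing on days 3, 7, 11, 15 and 19. Mice weighed daily; tumours measured by caliper 2–3 times weekly; mice sacrificed at 1500 mg tumour burden. Weight-loss nadir and recovery recorded.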

R2 [23] = test: Antiproliferative activity against chinese hamster R2 cells expressing human PCFT assessed as growth inhibition at <50 nM in the presence of 10 uM thymidine; format: functional, cell-based; details: Cricetulus griseus
How it was run: (§2)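 R2/hPCFT4 cells were grown in folate-free RPMI with 25 nM leucovorin and 10% dFBS and exposed to antifolate for up to 96 h. Rescue co-incubations used thymidine (10 µM), adenosine (60 µM) and AICA (320 µM), alone or combined. Viability was read by CellTiter-blue.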

R2 [24] = test: Antiproliferative activity against chinese hamster R2 cells expressing human PCFT assessed as growth inhibition in the presence of 10 uM thymidine and 320 uM AICA; format: functional, cell-based; details: Cricetulus griseus
How it was run: as §2

R2 [25] = test: Antiproliferative activity against chinese hamster R2 cells expressing human PCFT assessed as growth inhibition in the presence of 60 uM adenosine; format: functional, cell-based; details: Cricetulus griseus
How it was run: as §2

R2 [26] = test: Antiproliferative activity against chinese hamster R2 cells expressing human PCFT assessed as growth inhibition in the presence of 60 uM adenosine and 10 uM thymidine; format: functional, cell-based; details: Cricetulus griseus
How it was run: as §2

CN(Cc1cnc2nc(N)nc(N)c2n1)c1ccc(C(=O)N[C@@H](CCC(=O)O)C(=O)O)cc1 [METHOTREXATE]
IC50 [1]: > 1000 nM

Nc1nc2c(c(=O)[nH]1)C[C@@H](CCc1ccc(C(=O)N[C@@H](CCC(=O)O)C(=O)O)cc1)CN2 [LOMETREXOL]
Activity (R2 [2]): 76%
inhibition (R2 [3]): Active
IC50 [4]: > 188 nM
IC50 (R2 [5]): 38 nM
inhibition [6]: Active
IC50 [1]: > 1000 nM

Nc1nc2[nH]c(CCc3ccc(C(=O)N[C@@H](CCC(=O)O)C(=O)O)s3)cc2c(=O)[nH]1
inhibition [7]: inactive
IC50 [8]: > 1000 nM
IC50 [9]: 38.9 nM
IC50 [4]: > 1000 nM
IC50 [10]: 6.58 nM
IC50 [11]: > 1000 nM
IC50 (R2 [5]): 135 nM
IC50 (KB [12]): 3.22 nM
IC50 (KB [13]): > 1000 nM
IC50 (IGROV-1 [14]): 123 nM
IC50 (IGROV-1 [15]): > 1000 nM
inhibition [6]: Active
inhibition [16]: inactive
IC50 (R2 [17]): > 1000 nM
IC50 [1]: > 1000 nM

Cc1nc(=O)c2cc(CN(C)c3ccc(C(=O)N[C@@H](CCC(=O)O)C(=O)O)s3)ccc2[nH]1 [RALTITREXED]
inhibition [6]: Active

Nc1nc(N)c2nc(CNc3ccc(C(=O)N[C@@H](CCCNC(=O)c4ccccc4C(=O)O)C(=O)O)cc3)cnc2n1 [TALOTREXIN]
inhibition [18]: inactive
IC50 (R2 [5]): > 1000 nM
inhibition [6]: Active
IC50 (R2 [17]): > 1000 nM
IC50 [1]: > 1000 nM

Nc1nc(=O)c2c([nH]1)NCC(CNc1ccc(C(=O)N[C@@H](CCC(=O)O)C(=O)O)cc1)N2C=O (mixture of isomers)
inhibition [6]: Active

Nc1nc2[nH]c(CCCCc3ccc(C(=O)N[C@@H](CCC(=O)O)C(=O)O)s3)cc2c(=O)[nH]1
Activity [19]: Active
inhibition [18]: Active
inhibition [20]: 35%
inhibition [21]: 18%
Activity (R2 [2]): 90%
IC50 [8]: > 1000 nM
IC50 [4]: > 1000 nM
IC50 [11]: > 1000 nM
IC50 (KB [13]): > 1000 nM
IC50 (IGROV-1 [15]): > 1000 nM
LCK (IGROV-1 [22]): 2.3
inhibition [6]: Active
IC50 (R2 [17]): > 1000 nM
IC50 [1]: > 1000 nM

Nc1nc2[nH]c(Cc3ccc(C(=O)N[C@@H](CCC(=O)O)C(=O)O)s3)cc2c(=O)[nH]1
IC50 [8]: > 1000 nM
IC50 [9]: 122 nM
IC50 [4]: > 1000 nM
IC50 (R2 [5]): 291 nM
IC50 (KB [12]): 41.9 nM
IC50 (KB [13]): > 1000 nM
IC50 (IGROV-1 [14]): > 1000 nM
IC50 (IGROV-1 [15]): > 1000 nM
IC50 (R2 [17]): > 1000 nM
IC50 [1]: > 1000 nM

Nc1nc2[nH]cc(CCc3ccc(C(=O)N[C@@H](CCC(=O)O)C(=O)O)cc3)c2c(=O)[nH]1 [PEMETREXED]
Activity (R2 [23]): inactive
Activity (R2 [24]): Active
Activity (R2 [25]): Active
Activity (R2 [26]): inactive
Activity (R2 [2]): 17%
inhibition (R2 [3]): Active
inhibition [6]: Active
